Yeast eIF2B – eIF2B (yeast) activity modulation | S. cerevisiae eIF2B-epsilon R284H, GCN4-lacZ luminescence | inhibition, % at 25 µM (by protocol) | 27,000 compounds, 0.91% hits;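 active means mutant luminescence inhibited past about 50% while wild type luminescence and mutant growth stay under set limits, limit read from the data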
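Times: 16 h growth with compound at 30 °C, 90 min Beta-Glo step; Assay system: yeast eIF2B-epsilon R284H mutant carrying GCN4–beta-galactosidase fusion; Measure: % inhibition of reporter signal and growth versus controls; Dosing: one concentration, 25 µM, 0.25% DMSO; Buffer or medium: YPD yeast growth medium; Measured by: Beta-Glo luminescence plus absorbance at 595 nm.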
* = called active by the depositor. Only a selection was taken, and hits are over-represented in it overall.

SMILES	Yeast eIF2B
O=C(NCc1ccccc1)NC1(C(=O)N2CCN(c3ccccc3)CC2)CCCCC1	11
Oc1ccc(Br)cc1-c1cc(-c2ccccc2)n[nH]1	28
COc1ccccc1NC(=O)c1oc2ccc(C)cc2c1C	22
COCC(=O)NC(c1ccccc1)c1ccccc1	62*
COc1cc(OC)c(-c2nn3c(-c4ccncc4)nnc3s2)cc1OC	-1
COC(=O)Cn1cnc2ccccc2c1=O	22
CCOC(=O)C1(C)NC(c2ccc(OC)cc2OC)C2C(=O)N(c3cccc(OC)c3)C(=O)C21 (stereo not drawn)	23
CCOC(=O)Cn1c(=O)c2c(nc3n2CCN3Cc2ccccc2)n(C)c1=O	53*
CCOC(=O)c1c(NC(=O)CSc2nnc(-c3cccnc3)n2Cc2ccco2)sc(C)c1C	15
COc1ccccc1NC(=O)c1oc2ccccc2c1NC(=O)c1cc(OC)c(OC)c(OC)c1	63*
COCC(=O)Nc1ccc(C)c(Cl)c1	7
CCOC(=O)COc1ccc(S(=O)(=O)N2CCN(C(=O)OCC)CC2)cc1	11
COc1ccc(N2Nc3n[nH]c(N)c3N2)cc1	15
COc1ccc(C2/C(=C(/O)c3ccccc3)C(=O)C(=O)N2CO)cc1 (stereo not drawn)	-21
O=C(NCc1ccncc1)c1ccc(Cl)c(S(=O)(=O)N2CCOCC2)c1	19
Cc1ccc(C)n1-c1ccc(C(=O)NCC2CCCO2)cc1 (stereo not drawn)	11
COc1nc2c(C)cccc2cc1-c1noc(-c2ccncc2)n1	-34
Cc1cccc(N2CCCn3c2nc2c3c(=O)n(CC(=O)OCc3ccccc3)c(=O)n2C)c1	24
Cc1cc(Cl)c(S(=O)(=O)N2CCN(c3ccc(F)cc3)CC2)cc1OCC(=O)NC1CCCCC1	20
CCC(=C(c1ccc(OC)cc1)c1ccc(OC)cc1)c1cn(CC(O)CN2CCN(C)CC2)c2ccccc12 (stereo not drawn)	97
Cc1cccc(Cn2cnc3c(nnn3Cc3ccc(Cl)cc3)c2=O)c1	59*
CC(O)CNc1nc2ccccc2n1CC(=O)NCCc1ccc(Cl)cc1 (stereo not drawn)	10
CCOC(=O)c1nn(-c2ccc(OC)cc2)c(=O)c2c(NC(=O)c3ccco3)scc12	7
COc1cccc(-c2cc(C(=O)NCCCn3ccnc3)no2)c1	15
CCN(CC)S(=O)(=O)c1cccc(-c2nnc(SCc3nnc(-c4cccs4)o3)n2N)c1	-17
SMILES	Yeast eIF2B
Cn1c(=O)c2c(nc(Oc3ccc4ccccc4c3)n2C)n(C)c1=O	16
CC(=O)Nc1ccc(S(=O)(=O)N(Cc2ccco2)CC2CCCO2)cc1 (stereo not drawn)	23
CCCCNS(=O)(=O)c1ccc(NS(=O)(=O)c2c(C)cc(C)cc2C)cc1	16
O=C(Nc1ccc2oc(-c3cccnc3)nc2c1)c1cc2ccccc2o1	7
Oc1ccccc1-c1cc(-c2ccc3c(c2)OCCO3)n[nH]1	51*
O=C(Nc1ccccn1)c1cc2ccccc2o1	57*
CCOC(=O)c1ccc(S(=O)(=O)N2CCN(S(=O)(=O)CC)CC2)cc1	-19
Cc1ccc(Cn2cccc(NC(=O)c3ccco3)c2=O)cc1	30
Cc1ccc(C(c2nnnn2Cc2ccccc2)N2CCN(Cc3ccccc3)CC2)cc1 (stereo not drawn)	14
COC(=O)Nc1cc(C(F)(F)F)ccc1N1CCN(c2ccccc2)CC1	2
CCCC(=O)c1cc(F)c(N2CCOCC2)cc1C	22
CCC(=O)Nc1ccc(NC(=O)c2cc3ccccc3o2)cc1	19
CCCOc1ccc(C(=O)N2CCCc3ccccc32)cc1	73*
COc1ccc(Oc2nc3c(c(=O)n(C)c(=O)n3C)n2Cc2cccc(OC)c2)cc1	4
Cc1ccc(Cn2nnc3c(=O)n(CC(=O)N4CCCc5ccccc54)cnc32)cc1	-4
CCOc1ccccc1Nc1ccc(C(=O)O)cc1NC(C)=O	-39
CC1=C(C(=O)OCC(C)C)C(c2ccc(F)cc2)NC(=O)N1 (stereo not drawn)	6
Cc1nnc2sc(-c3ccncc3)nn12	64*
COCC(=O)Nc1c(C(=O)Nc2ccccc2OC)oc2ccccc12	10
CCCCN1C(=O)CN(CCc2ccccc2)C(=O)C1c1ccc(OC)cc1 (stereo not drawn)	58*
Cc1ccc(C)c2c1[nH]c1ccc([N+](=O)[O-])cc12	8
CCOC(=O)c1cc(S(=O)(=O)N2CCN(C(=O)OCC)CC2)cn1C	67*
COc1ccc(CCNC(=O)CCNS(=O)(=O)c2ccc3c(c2)CCN3C(C)=O)cc1OC	16
COc1ccc(OC)c(NC(=O)CNC(=O)Cn2cnc3ccccc3c2=O)c1	65*
COC(=O)C1(Cc2ccccc2)NC(c2ccccc2C)C2C(=O)N(c3ccc4c(c3)OCO4)C(=O)C21 (stereo not drawn)	22
SMILES	Yeast eIF2B
CCOC(=O)Cn1c(=O)c2c(nc3n2CCN3c2ccc(C)cc2)n(C)c1=O	-22
Cc1cccn2c(=O)c3cc(C(=O)N4CCc5ccccc5C4)n(C)c3nc12	10
COc1ccc(OC)c(C(=O)N2CCC(C(=O)c3ccc(F)cc3)CC2)c1	-54
O=C(Nc1ccc(N2CCN(C(=O)c3ccco3)CC2)c(Cl)c1)c1c(F)c(F)c(F)c(F)c1F	23
CC(=O)Nc1cc(C(F)(F)F)ccc1OCCOc1ccccc1	55*
COc1ccc(-n2nnc3c(SCC(=O)N4CCN(c5ccccc5)CC4)ncnc32)cc1	-44
CCCc1nccn1S(=O)(=O)c1cc(OC)ccc1OC	20
CCC(=O)Nc1ccc(-c2nn3c(C)nnc3s2)cc1C	21
NC(=O)C(c1ccc(Cl)cc1)c1ccc(Sc2ccc(Cl)cc2)nn1 (stereo not drawn)	17
O=C1OCCC1Sc1nc(-c2ccccc2)cs1 (stereo not drawn)	18
COc1cc(OC)cc(C(=O)N2CCCc3ccccc32)c1	19
O=S(=O)(c1ccc2oc(-c3ccncc3)nc2c1)c1ccc2oc(-c3ccncc3)nc2c1	3
COCC(=O)Nc1ccccc1NC(C)=O	24
O=C(NCc1ccccc1)N(Cc1nc2ccccc2c(=O)[nH]1)C1CCCC1	23
COc1cccc(C2NC(CC(C)C)(C(=O)O)C3C(=O)N(Cc4ccccc4)C(=O)C23)c1O (stereo not drawn)	52*
Cn1c(=O)c2c(nc(Oc3ccc4c(c3)OCO4)n2Cc2ccc(Br)cc2)n(C)c1=O	57*
O=C(Cn1cnc2c(nnn2Cc2ccccc2F)c1=O)OCc1ccccc1	8
O=C(NCc1ccco1)c1ccc(Cl)c(S(=O)(=O)N2CCOCC2)c1	14
COC(=O)c1nn(-c2ccc3c(c2)OCO3)cc1O	26
CC(C)(C)SCCNC(=O)c1ccc(Cl)c(S(=O)(=O)N2CCOCC2)c1	52*
COC(=O)c1nn(-c2ccc3c(c2)CCN3C(C)=O)cc1O	77*
COc1ccc(S(=O)(=O)N(CCc2ccccc2)CC(=O)O)cc1C	17
COc1ccc(-c2cc(-c3ccccc3O)[nH]n2)cc1OC	17
O=C(c1ccc(C(=O)N2CCCc3ccccc32)nc1)N1CCCc2ccccc21	12
COc1ccccc1NC(=O)Cn1cnc2sc(C)c(S(=O)(=O)N3CCCCC3)c2c1=O	18
CCOc1ccc2nc(NS(=O)(=O)Cc3ccccc3)sc2c1	16
COc1ccc(C2N=C(c3ccccc3)C(C)(C)N2O)cc1 (stereo not drawn)	1
Cc1ccc(CSCC(=O)N2CCOCC2)cc1	28
CCNC(=O)CC1C(=O)N(c2ccccc2)C(=O)N1CCc1ccc(OC)cc1 (stereo not drawn)	14

Compound activity (PubChem)
